Source: PubChem BioAssay AID504382 (The Scripps Research Institute Molecular Screening Center, 2011)
About 460 (18%) of roughly 2,500 compounds were called active. Not all results are given here. Unmarked numbers belong to inactive results.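 The calls were made as follows: active = mean activation above a cutoff of low control average plus 3 SD from the earlier screen (cut at about 12% in these data); inactive = the rest.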

assay: IANBD-channel fluorescence artefacts in buffer – biochemical, artefact control for cardiac RTF calcium sensitizer project, confirmation (AID 504382); details: IANBD fluorescence interference counterscreen, EC20 Ca2+, at 7.2 µM, stronger effect = higher value, scaled: EC20 calcium 0, EC100 calcium 100
Summary of the method: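 Medium: MOPS buffer, 190 mM, with KCl, MgCl2, EGTA, NTA, DTT, pH 7.20; Dosing: one dose of 7.2 µM, 0.7% DMSO; Probe or stimulus: calcium at EC20 level, 0.472 mM final; Incubation: 15 min, 25 °C; Evaluation: compound fluorescence interference relative to control well signal range; Signal: fluorescence, 480/540 nm.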

Row | Structure (SMILES) | fluorescence artifact activation
1 | CC(C)(C)NC(=O)CSc1nnc(-c2ccccn2)n1-c1ccccc1 | 0.09%
2 | CCn1nc(-c2ccccc2)c2nc3ccccc3nc21 | 4.1%
3 | COc1cc(/C=C2\N=C3CCCCCN3C2=O)ccc1O | -0.06%
4 | COC(=O)C(C)n1cnc2c(nnn2Cc2ccc(Cl)cc2)c1=O (stereo not drawn) | 0.03%
5 | Cc1ccc(C2NC(=O)c3c(sc4c3CCN(C)C4)N2)o1 (stereo not drawn) | 0.12%
6 | Fc1ccc(-c2[nH]ncc2CN(CC2CCC2)CC2CCCO2)c(F)c1 (stereo not drawn) | 8.43%
7 | Oc1ccc2nnc3c(Br)cnn3c2c1 | 0.07%
8 | CCn1c(CSCc2ccccc2)n[nH]c1=S | 0.18%
9 | Oc1[nH]c2ccccc2c1N=Nc1ccc(F)cc1 | 34.1% (active)
10 | CC(=O)NC(Cc1ccc(F)c(F)c1)C(=O)NC1CCN(S(=O)(=O)c2ccc(C)cc2)CC1 (stereo not drawn) | -0.07%
11 | CCN1C(=S)SC(=O)C1=C1C=C(C)N(Cc2ccco2)C(C)=C1 | 0.18%
12 | COC(=O)c1c(-c2ccc(OC)c(OC)c2)csc1N | 0%
13 | O=C/C(=C\Nc1ccc(S(=O)(=O)CCO)cc1)c1nc2cc(Cl)ccc2o1 | 20.2% (active)
14 | O=C(C1=NN[C@@H]2C(=O)N(c3ccccc3C(F)(F)F)C(=O)[C@H]12)c1ccc2ccccc2n1 | 22.3% (active)
15 | c1ccc(-c2cn3nc4c(nc3n2)CCCC4)cc1 | 19.1% (active)
16 | CCOc1cccc2c1OC1(C)CC2NC(=O)N1c1cccc(C(=O)NCc2ccccn2)c1 (stereo not drawn) | 0.6%
17 | O/C(=C\c1nc2ccccc2[nH]1)c1cccs1 | 0%
18 | O=C(NCCOc1ccccc1Cl)C(=O)Nc1ccccc1 | 0.07%
19 | CCCCC(=O)Nc1ccc(C(=O)Nc2ccc(OC)cc2[N+](=O)[O-])cc1 | 2.86%
20 | Brc1ccc2[nH]c3nc(SCCN4CCOCC4)nnc3c2c1 | 0.16%
21 | Cc1cc(C)c2c(=O)n(-c3ccccc3)[nH]c2n1 | 0.96%
22 | CCOC(=O)Cc1csc(CC(N)=O)n1 | 2.47%
23 | O=C(NCc1ccc(Cl)cc1)C1CCN(c2cnccn2)CC1 | 16% (active)
24 | O=C(Nc1ccccc1F)C(=Cc1sc(N2CCOCC2)nc1-c1ccccc1)C(=O)Nc1ccccc1F | 0.15%
25 | O=C(Cc1c(F)cccc1Cl)Nc1nccs1 | 0.01%
26 | Cc1noc(C)c1C(=O)Nc1nc2ccccc2s1 | 38.5% (active)
27 | Cc1cc[n+](-c2[nH]c(=O)sc2/C=N/NC([S-])=Nc2ccccc2)cc1 | 1.49%
28 | COCCCn1c(=O)/c(=C\c2cccc(OC)c2OC)s/c1=C(/C#N)C(=O)Nc1ccc(C(=O)O)cc1 | 2.82%
